Test results taken from PMC3390238 (Science Translational Medicine, 2012).
Read-outs that look alike come from different tables or passages of the source. Positions of bridges follow the written chain, without caps; N, C: chain ends. Non-standard residues stand in square brackets, D forms with d. Residues, ends and D or L forms follow the SMILES beside them. hArg = N=C(N)NCCCC[C@H](N)C(=O)O; Mpa = O=C(O)CCS

How the values were obtained:
[1] = system: platelet adhesion/aggregation to collagen; test: Platelet adhesion/aggregation to collagen; type: cell-based, human
αIIbβ3 [2] = molecular target: T1, αIIbβ3 (Homo sapiens, UniProt P05106+P08514); test: αIIbβ3-mediated HEK293 cell adhesion to fibrinogen; type: cell-based; details: 100 μM; n = 4
T1 sequence (P08514 32-887 limits assumed): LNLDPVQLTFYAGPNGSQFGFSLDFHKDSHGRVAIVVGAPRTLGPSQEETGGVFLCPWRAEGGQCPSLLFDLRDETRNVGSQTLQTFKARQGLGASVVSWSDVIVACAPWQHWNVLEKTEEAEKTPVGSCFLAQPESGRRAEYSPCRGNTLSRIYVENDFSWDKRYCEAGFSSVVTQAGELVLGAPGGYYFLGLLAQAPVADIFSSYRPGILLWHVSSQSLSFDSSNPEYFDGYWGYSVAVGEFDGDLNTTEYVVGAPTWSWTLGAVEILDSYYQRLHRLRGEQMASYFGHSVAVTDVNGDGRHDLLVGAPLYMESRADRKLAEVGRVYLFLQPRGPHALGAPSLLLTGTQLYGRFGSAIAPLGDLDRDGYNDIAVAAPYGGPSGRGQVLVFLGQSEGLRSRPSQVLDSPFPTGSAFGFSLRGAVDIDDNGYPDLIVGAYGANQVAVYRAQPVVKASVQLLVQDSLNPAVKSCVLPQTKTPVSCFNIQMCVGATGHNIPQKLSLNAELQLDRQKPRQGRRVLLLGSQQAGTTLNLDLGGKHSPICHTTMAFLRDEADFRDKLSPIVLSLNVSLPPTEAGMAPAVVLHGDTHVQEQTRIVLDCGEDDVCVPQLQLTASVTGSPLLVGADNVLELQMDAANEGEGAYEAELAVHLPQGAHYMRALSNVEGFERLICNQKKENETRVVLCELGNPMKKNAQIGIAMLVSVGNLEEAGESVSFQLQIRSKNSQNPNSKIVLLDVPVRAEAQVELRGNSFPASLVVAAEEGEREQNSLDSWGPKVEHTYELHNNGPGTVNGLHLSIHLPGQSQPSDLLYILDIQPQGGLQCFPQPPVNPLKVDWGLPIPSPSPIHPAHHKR
T1 sequence (P08514 891-1039 partner limits assumed): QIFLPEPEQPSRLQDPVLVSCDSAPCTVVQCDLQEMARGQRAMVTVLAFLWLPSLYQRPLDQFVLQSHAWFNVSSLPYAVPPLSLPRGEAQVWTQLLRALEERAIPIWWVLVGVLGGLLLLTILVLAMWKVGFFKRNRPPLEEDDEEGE
T1 sequence (P05106 27-788): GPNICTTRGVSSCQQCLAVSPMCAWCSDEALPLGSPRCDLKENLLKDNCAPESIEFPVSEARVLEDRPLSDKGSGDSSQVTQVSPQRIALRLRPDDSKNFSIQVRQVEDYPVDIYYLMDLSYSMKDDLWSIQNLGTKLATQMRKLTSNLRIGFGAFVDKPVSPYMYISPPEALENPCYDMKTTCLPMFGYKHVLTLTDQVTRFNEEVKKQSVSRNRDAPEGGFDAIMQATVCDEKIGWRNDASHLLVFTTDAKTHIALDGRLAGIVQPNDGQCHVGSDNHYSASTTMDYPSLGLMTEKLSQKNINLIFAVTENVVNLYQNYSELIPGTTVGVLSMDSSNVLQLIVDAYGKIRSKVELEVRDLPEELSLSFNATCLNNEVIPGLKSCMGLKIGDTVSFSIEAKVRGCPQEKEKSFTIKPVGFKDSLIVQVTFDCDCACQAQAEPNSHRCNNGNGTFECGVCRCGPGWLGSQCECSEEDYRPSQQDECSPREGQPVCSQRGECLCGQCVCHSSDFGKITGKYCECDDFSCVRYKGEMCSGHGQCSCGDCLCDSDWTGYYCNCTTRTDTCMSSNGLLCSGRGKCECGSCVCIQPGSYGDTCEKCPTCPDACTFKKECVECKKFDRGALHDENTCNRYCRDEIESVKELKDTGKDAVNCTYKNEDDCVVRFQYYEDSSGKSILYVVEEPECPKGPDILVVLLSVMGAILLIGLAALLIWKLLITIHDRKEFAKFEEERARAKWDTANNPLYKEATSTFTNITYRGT

αIIbβ3 [3] = molecular target: T1, αIIbβ3; test: Platelet adhesion to immobilized fibrinogen screening assay; type: cell-based; details: for inhibition of platelet adhesion to fibrinogen: mean ± SD, five experiments
αIIbβ3 [4] = molecular target: T1, αIIbβ3; test: Platelet adhesion to fibrinogen at different Mg2+ concentrations; type: cell-based; details: for IC50: IC50, platelet adhesion to fibrinogen, 1 mM Ca2+, mean ± SD, three experiments
recombinant human αIIbβ3 = type: cell-based; details: going from 1 to 50 mM Mg2+
Method in brief: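 CHO-K cells stably expressing human αIIbβ3 were preincubated ±test compound for 30 min at each Mg²⁺ level (1 to 50 mM) plus 1 mM Ca²⁺. They were then exposed to PAC-1 (5 µg/ml) with activating mAb PT25-2 (5 µg/ml) for 30 min at 25°C, stained with PE anti-mouse IgM on ice for 30 min, and analysed by flow cytometry. Read-out was % MFI with vs without drug (n=3); IC50 was compared across Mg²⁺ levels.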

mouse platelets = test: ADP-induced mouse platelet aggregation; type: cell-based
platelet αIIbβ3 = platelet αIIbβ3 (Homo sapiens, UniProt P05106+P08514); test: Priming assay: induction of fluorescent fibrinogen binding to platelets; type: cell-based; details: for incremental fibrinogen binding: one experiment
αIIbβ3 [5] = molecular target: T1, αIIbβ3; test: ADP-induced platelet aggregation of platelet-rich plasma; type: cell-based
αVβ3 = αVβ3 (Homo sapiens, UniProt P05106+P06756); test: αVβ3-mediated HEK293 cell adhesion to vitronectin; type: cell-based
αIIbβ3 [6] = molecular target: T1, αIIbβ3; test: Platelet aggregation induced by thrombin receptor–activating peptide; type: cell-based; details: 20 mM vs 1 mM Mg2+
normal human platelets = test: Recruitment of αIIbβ3-dependent patient IgG to drug-pretreated platelets; type: cell-based; details: for recruitment of patient IgG to platelets: all 5 tirofiban samples and 13 of 15 eptifibatide samples
Method in brief: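 Normal platelets were pretreated with test compound, then exposed to sera from patients with tirofiban- (5) or eptifibatide-induced (15) thrombocytopenia. Platelet-bound patient IgG was read as median MFI. Signals were compared with untreated control platelets and with eptifibatide-treated platelets.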

αIIbβ3 headpiece [7] = molecular target: T2, αIIbβ3 headpiece (Homo sapiens, UniProt P05106+P08514); test: Gel filtration of soluble αIIbβ3 headpiece; details: for reduction in αIIbβ3 headpiece elution volume: Superdex 200
Target sequence in this assay (P08514 32-652 limits assumed): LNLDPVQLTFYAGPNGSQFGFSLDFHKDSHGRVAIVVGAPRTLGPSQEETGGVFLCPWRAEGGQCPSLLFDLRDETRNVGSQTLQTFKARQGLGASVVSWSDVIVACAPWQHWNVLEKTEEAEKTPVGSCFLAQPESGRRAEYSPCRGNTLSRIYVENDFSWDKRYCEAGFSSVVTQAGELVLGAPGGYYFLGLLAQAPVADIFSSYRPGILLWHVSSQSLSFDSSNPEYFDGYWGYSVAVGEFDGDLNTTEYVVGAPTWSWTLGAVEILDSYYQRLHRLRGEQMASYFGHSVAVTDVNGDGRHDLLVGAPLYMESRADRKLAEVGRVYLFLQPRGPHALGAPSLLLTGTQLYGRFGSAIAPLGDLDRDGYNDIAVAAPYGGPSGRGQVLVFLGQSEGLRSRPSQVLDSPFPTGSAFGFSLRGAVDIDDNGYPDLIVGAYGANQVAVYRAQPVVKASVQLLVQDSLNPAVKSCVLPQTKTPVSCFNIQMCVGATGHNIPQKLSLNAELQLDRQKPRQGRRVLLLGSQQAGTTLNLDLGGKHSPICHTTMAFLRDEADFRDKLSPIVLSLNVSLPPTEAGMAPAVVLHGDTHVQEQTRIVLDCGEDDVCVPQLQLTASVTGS
Target sequence in this assay (P05106 27-498 limits assumed): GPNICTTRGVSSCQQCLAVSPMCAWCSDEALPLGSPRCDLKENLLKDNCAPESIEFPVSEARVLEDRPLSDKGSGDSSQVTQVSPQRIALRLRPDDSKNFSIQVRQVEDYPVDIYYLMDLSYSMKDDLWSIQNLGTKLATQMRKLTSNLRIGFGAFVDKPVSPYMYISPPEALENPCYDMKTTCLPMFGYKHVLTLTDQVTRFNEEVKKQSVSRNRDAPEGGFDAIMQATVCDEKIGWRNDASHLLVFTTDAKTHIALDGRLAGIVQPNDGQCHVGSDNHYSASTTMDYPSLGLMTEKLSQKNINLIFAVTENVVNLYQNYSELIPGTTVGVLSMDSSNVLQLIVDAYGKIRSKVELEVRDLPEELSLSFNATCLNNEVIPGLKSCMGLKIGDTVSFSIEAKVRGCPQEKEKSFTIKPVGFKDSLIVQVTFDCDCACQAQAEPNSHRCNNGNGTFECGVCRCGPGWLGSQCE

[8] = molecular target: αIIbβ3 ligand-induced binding sites (Homo sapiens, UniProt P05106+P08514); test: Induction of ligand-induced binding site; type: cell-based; details: for PMI-1 binding to platelets, % of amount bound in the presence of eptifibatide: αIIb LIBS mAb PMI-1, untreated 46 ± 5%; for PMI-1 binding to platelets, % of amount bound in the presence of eptifibatide / LIBS1 binding to platelets, % of amount bound in the presence of eptifibatide: eptifibatide = 100%; for AP5 binding to platelets, % of amount bound in the presence of eptifibatide: β3 LIBS mAb AP5, eptifibatide 10 μM = 100%, untreated 7 ± 3%; for LIBS1 binding to platelets, % of amount bound in the presence of eptifibatide: β3 LIBS mAb LIBS1, after 30 min, untreated 22 ± 3%
αIIbβ3 ligand-induced binding sites, sequence (P08514 32-887 limits assumed): as the sequence (P08514 32-887 limits assumed) above
αIIbβ3 ligand-induced binding sites, sequence (P08514 891-1039 partner limits assumed): as the sequence (P08514 891-1039 partner limits assumed) above
αIIbβ3 ligand-induced binding sites, sequence (P05106 27-788): as the sequence (P05106 27-788) above
Method in brief: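 Flow-based binding of LIBS mAbs to platelets: AP5 (β3 PSI domain), LIBS1 (β3 distal leg) and PMI-1 (αIIb). Net normalized fluorescence was expressed relative to platelets treated with eptifibatide, set as 100%. For AP5 the reference was eptifibatide 10 µM, 30 min at 22°C. Replicates: n=5 for AP5, n=4 for PMI-1.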

αIIbβ3 headpiece [9] = molecular target: T2, αIIbβ3 headpiece; test: Dynamic light scattering of soluble αIIbβ3 headpiece
Target sequence in this assay (P08514 32-652 limits assumed): as the sequence (P08514 32-652 limits assumed) above
Target sequence in this assay (P05106 27-498 limits assumed): as the sequence (P05106 27-498 limits assumed) above

αIIbβ3 [10] = details: 25.6 mg/kg; cited from earlier work
rat platelets = test: ADP-induced rat platelet aggregation; type: cell-based
purified αIIbβ3 = purified αIIbβ3 (Homo sapiens, UniProt P05106+P08514); test: Negative stain EM of αIIbβ3 nanodiscs
αIIbβ3 headpiece [11] = molecular target: T2, αIIbβ3 headpiece; test: X-ray crystallography of RUC-2–αIIbβ3 headpiece complex; details: determined by x-ray crystallography, PDB code 3T3M
[12] = pKa by titration in water; type: physicochemical
hαIIb/mβ3 = hαIIb/mβ3 (UniProt O54890+P08514); test: Aggregation of platelets from a mouse expressing human αIIb and mouse β3; type: cell-based
[13] = 100 μM, first reactive eptifibatide-patient serum
[14] = read-out: inhibition of platelet adhesion to fibrinogen

10E5: anti-αIIbβ3 (αIIbβ3-specific) mAb
inhibition of platelet adhesion/aggregation to collagen ([1]; mAb, concentration not given): ~ 30%

CCc1nn2c(=O)cc(N3CCNCC3)nc2s1 [RUC-1, reference compound]
inhibition of adhesion of HEK293 cells expressing αIIbβ3 to fibrinogen (αIIbβ3 [2]): 55 ± 5% | inhibition of platelet adhesion to fibrinogen (αIIbβ3 [3]; 10 μM): 22 ± 8% | inhibition of platelet adhesion to fibrinogen (αIIbβ3 [3]; 30 μM): 38 ± 10% | inhibition of platelet adhesion to fibrinogen (αIIbβ3 [3]; 100 μM): 70 ± 15% | increase in IC50 at higher Mg2+ concentrations, platelet adhesion to fibrinogen (αIIbβ3 [4]; compared with RUC-2): Neither RUC-1 nor tirofiban showed a comparable increase in IC50 | increase of IC50 for PAC-1 binding (recombinant human αIIbβ3): ~ 6% | inhibition of mouse platelet aggregation induced by ADP (mouse platelets; 100 μM): did not inhibit | incremental fibrinogen binding (platelet αIIbβ3; 100 μM): 2% | inhibition of human platelet aggregation (αIIbβ3 [5]; 100 μM): nearly completely inhibited | IC50 (αIIbβ3 [5]; read-out: IC50, ADP-induced platelet aggregation, citrated PRP, ADP 5 μM, initial slope): 9700 ± 1000 nM | inhibition of adhesion of HEK293 cells expressing αVβ3 to vitronectin (αVβ3; 100 μM, n = 4): 5 ± 7% | inhibitory effect on SFLLRN-induced platelet aggregation (αIIbβ3 [6]; 100 μM): much less evident | recruitment of patient IgG to platelets (normal human platelets; 100 μM): Neither RUC-1 nor RUC-2 induced recruitment of patient IgG | MFI increase as % of value with eptifibatide-treated platelets (normal human platelets; [13]): 13% | median MFI relative to control platelets (normal human platelets; [13]): 6.8 times | recognition of pretreated platelets by patient serum (normal human platelets; 100 μM, second reactive eptifibatide-patient serum): but not RUC-1 | increase in Stokes radius, gel filtration (αIIbβ3 headpiece [7]; 500 μM (near-saturating)): little or no increases | reduction in αIIbβ3 headpiece elution volume (αIIbβ3 headpiece [7]; 500 μM (near-saturating)): 0.03 mL | PMI-1 binding to platelets, % of amount bound in the presence of eptifibatide [8]: 73 ± 9% | AP5 binding to platelets, % of amount bound in the presence of eptifibatide [8]: 10 ± 4% | LIBS1 binding to platelets, % of amount bound in the presence of eptifibatide [8]: 18 ± 2% | increase in Stokes radius, DLS (αIIbβ3 headpiece [9]; 500 μM (near-saturating)): 0.08 nm | antithrombotic effects in murine models in large and small blood vessels (αIIbβ3 [10]): has antithrombotic effects | inhibition of rat platelet aggregation induced by ADP (rat platelets; 100 μM): did not inhibit | shift of NIL value distribution of αIIbβ3 nanodiscs (purified αIIbβ3; up to 100 μM, P = 0.23): neither RUC-1 at concentrations up to 100 μM nor RUC-2 at concentrations up to 10 μM produced a significant shift

NCC(=O)Nc1cccc(-c2nn3c(=O)cc(N4CCNCC4)nc3s2)c1 [RUC-2, 2-amino-N-(3-(5-oxo-7-(piperazin-1-yl)-5H-[1,3,4]thiadiazolo[3,2-a]pyrimidin-2-yl)phenyl)acetamide]
αIIbβ3-dependent platelet adhesion to fibrinogen in a screening assay (αIIbβ3 [3]): RUC-2 inhibited αIIbβ3-dependent platelet adhesion to fibrinogen in a screening assay and αIIbβ3-dependent platelet aggregation. It was found to bind to the target via x-ray crystallography (PDB code 3T3M). | inhibition at 10 µM (αIIbβ3 [3]; [14]): 66 ± 10% | inhibition at 30 µM (αIIbβ3 [3]; [14]): 80 ± 13% | inhibition at 100 µM (αIIbβ3 [3]; [14]): 83 ± 7% | IC50 (αIIbβ3 [4]; 1 mM Mg2+): 290 ± 100 nM | IC50 (αIIbβ3 [4]; 20 mM Mg2+): 910 ± 210 nM | IC50 (αIIbβ3 [4]; 50 mM Mg2+): 1300 ± 350 nM | decrease in affinity, platelet adhesion to fibrinogen (αIIbβ3 [4]; going from 1 to 50 mM Mg2+): ~ 80% | increase in IC50, platelet adhesion to fibrinogen (αIIbβ3 [4]; going from 1 to 50 mM Mg2+): ~ 4.5 fold | reduction in affinity (PAC-1 binding) (recombinant human αIIbβ3): ~75% | increase of IC50 for PAC-1 binding (recombinant human αIIbβ3; 1 mM Ca2+, activating mAb PT25-2): ~ 3.9 fold | inhibition of mouse platelet aggregation induced by ADP (mouse platelets; 1 μM): did not inhibit | incremental fibrinogen binding (platelet αIIbβ3; 1 μM): did not produce any incremental binding | fibrinogen binding to platelets (priming) (platelet αIIbβ3; 5 μM): did not increase the fibrinogen binding | IC50 (αIIbβ3 [5]): 220 nM | αIIbβ3-dependent platelet aggregation (αIIbβ3 [5]): RUC-2 inhibited αIIbβ3-dependent platelet adhesion to fibrinogen in a screening assay and αIIbβ3-dependent platelet aggregation. It was found to bind to the target via x-ray crystallography (PDB code 3T3M). | inhibition of human platelet aggregation (αIIbβ3 [5]; 1 μM): nearly completely inhibited | effect on αVβ3-mediated cell adhesion to vitronectin (αVβ3): RUC-2 had minimal effect on αVβ3-mediated cell adhesion to vitronectin. | inhibitory effect on SFLLRN-induced platelet aggregation (αIIbβ3 [6]; 1 μM): clearly attenuated | inhibition of platelet adhesion/aggregation to collagen ([1]; 1 to 100 μM): ~ 30% | further inhibition of adhesion/aggregation to collagen ([1]; RUC-2 combined with anti-αIIbβ3 antibody 10E5): did not further inhibit | platelet adhesion to collagen, microscopic analysis ([1]; decreased recruitment of additional platelets to adherent platelets): did not decrease platelet adhesion to collagen | mechanism of inhibition (αIIbβ3 headpiece [11]): Orthosteric inhibition at the RGD binding domain as determined by x-ray crystallography | recruitment of patient IgG to platelets (normal human platelets; 3.9 μM): Neither RUC-1 nor RUC-2 induced recruitment of patient IgG | MFI increase as % of value with eptifibatide-treated platelets (normal human platelets; 3.9 μM, first reactive eptifibatide-patient serum): 8% | increase in Stokes radius, gel filtration (αIIbβ3 headpiece [7]; 100 μM (near-saturating)): little or no increases | reduction in αIIbβ3 headpiece elution volume (αIIbβ3 headpiece [7]; 100 μM (near-saturating)): 0.07 mL | PMI-1 binding to platelets, % of amount bound in the presence of eptifibatide [8]: 82 ± 13% | AP5 binding to platelets, % of amount bound in the presence of eptifibatide [8]: 18 ± 5% | LIBS1 binding to platelets, % of amount bound in the presence of eptifibatide [8]: 21 ± 3% | increase in Stokes radius, DLS (αIIbβ3 headpiece [9]; 100 μM (near-saturating)): 0.16 nm | pKa ([12]; pKa 1 (primary amine)): 6.41 | pKa ([12]; pKa 2 (piperazine nitrogen)): 8.08 | inhibition of rat platelet aggregation induced by ADP (rat platelets; 1 μM): did not inhibit | inhibition of aggregation of hαIIb/mβ3 mouse platelets (hαIIb/mβ3): essentially completely inhibited

N=C(N)NCCCC[C@@H]1NC(=O)CCSSC[C@@H](C(N)=O)NC(=O)[C@@H]2CCCN2C(=O)[C@H](Cc2c[nH]c3ccccc23)NC(=O)[C@H](CC(=O)O)NC(=O)CNC1=O [eptifibatide] ([Mpa][hArg]GDWPC-NH2; disulfide 1-7 (inferred))
incremental fibrinogen binding (platelet αIIbβ3; 1 μM): 34% | shift of NIL value distribution of αIIbβ3 nanodiscs (purified αIIbβ3; dose-dependent, P < 0.001): shifted the distribution in a dose-dependent manner

CCCCS(=O)(=O)N[C@@H](Cc1ccc(OCCCCC2CCNCC2)cc1)C(=O)O [tirofiban]
inhibition at 10 µM (αIIbβ3 [3]; [14]): 87 ± 9% | change of IC50 for PAC-1 binding (recombinant human αIIbβ3): completely unchanged | incremental fibrinogen binding (platelet αIIbβ3; 0.5 μM): 17% | recruitment of patient IgG (normal human platelets; the two eptifibatide-treated patient samples reactive with RUC compounds): able to recruit patient IgG | increase in Stokes radius, gel filtration (αIIbβ3 headpiece [7]; 56 μM (near-saturating)): 0.4 nm | reduction in αIIbβ3 headpiece elution volume (αIIbβ3 headpiece [7]; 56 μM (near-saturating)): 0.38 mL | increase in Stokes radius, DLS (αIIbβ3 headpiece [9]; 56 μM (near-saturating)): 0.45 nm

RGDS
incremental fibrinogen binding (platelet αIIbβ3; 100 μM): 36%
